In the array DNA melting data of Ke et al. (doi:10.1101/2024.01.08.574731):

Columns and labels:
[1] = folding enthalpy; higher = less favourable; fluorescence melt of hairpins on a sequencing array, two-state fit; conditions: sodium 0.088 M
How it was run: (§1)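 To match UV melts, fitted temperatures were raised by 9.35 °C. These fits were bootstrapped two-state models that gave melting temperature and folding enthalpy, combined by inverse variance over four replicates. The input was normalised Cy3 fluorescence of library hairpins with annealed Cy3 and quencher oligos on a sequenced MiSeq flow cell, imaged in 50 mM Na-HEPES pH 8.0, 25 mM NaCl in 2.5 °C steps up to 60 °C.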

[2] = melting temperature; fluorescence melt of hairpins on a sequencing array, two-state fit, raised by 9.35 °C to match UV melts; conditions: sodium 0.088 M
How it was run: as §1

GATCTACCAGTAGATC ((((((....))))))
folding enthalpy [1]: -32.6 kcal/mol | Tm [2]: 48.9 °C

GGGCAGCGAAAGCTCCC (((.(((....))))))
folding enthalpy [1]: -20.3 kcal/mol | Tm [2]: 57.3 °C

GCAAAAGCGAAAGCTTGC (((..(((....))))))
folding enthalpy [1]: -18.3 kcal/mol | Tm [2]: 51.4 °C

GCCATGCGAAAGCACAGC ((..(((....)))..))
folding enthalpy [1]: -11.2 kcal/mol | Tm [2]: 36.6 °C

GATCCGACGCGGATC ((((((...))))))
folding enthalpy [1]: -37.3 kcal/mol | Tm [2]: 56.8 °C

GCTCGACGAAAGTCTAGC (((.(((....))).)))
folding enthalpy [1]: -41.8 kcal/mol | Tm [2]: 49.6 °C

GGGAGCGGAAACACCCCC (((.(.(....).).)))
folding enthalpy [1]: -16 kcal/mol | Tm [2]: 28.2 °C

GCGGCTCACCGC ((((....))))
folding enthalpy [1]: -26.9 kcal/mol | Tm [2]: 63 °C

GTCATCGGAAACGACGAC (((.(((....))).)))
folding enthalpy [1]: -29.7 kcal/mol | Tm [2]: 43.2 °C

GATCGCCCTCGCGATC ((((((....))))))
folding enthalpy [1]: -27.9 kcal/mol | Tm [2]: 67.5 °C

GCAATACCGAAAGGTTGC (((..(((....))))))
folding enthalpy [1]: -21.6 kcal/mol | Tm [2]: 45.5 °C

GTGACTCCGAAAGGACAC (((..(((....))))))
folding enthalpy [1]: -9.23 kcal/mol | Tm [2]: 35.4 °C

GCGATCCGAAAGGACCGC (((.(((....))).)))
folding enthalpy [1]: -36.1 kcal/mol | Tm [2]: 63.2 °C

GGTTGACGAAAGTCTACC (((.(((....))).)))
folding enthalpy [1]: -33.1 kcal/mol | Tm [2]: 53.8 °C

GAACCCGGAAACAGGTTC (((((.(....).)))))
folding enthalpy [1]: -25.9 kcal/mol | Tm [2]: 40 °C

GATGTCGCGAAAGCGATC (((..(((....))))))
folding enthalpy [1]: -8.5 kcal/mol | Tm [2]: 31.1 °C

GTGATGAAAATCAC (((((....)))))
folding enthalpy [1]: -22.8 kcal/mol | Tm [2]: 49.6 °C

GATCTGTACTCAGATC ((((((....))))))
folding enthalpy [1]: -36.1 kcal/mol | Tm [2]: 50.2 °C

GCGCGCGAAAGCGGCCGC ((((((....)))..)))
folding enthalpy [1]: -15.3 kcal/mol | Tm [2]: 59 °C

GATCGGTTGGCCGATC ((((((....))))))
folding enthalpy [1]: -42 kcal/mol | Tm [2]: 60.9 °C

GCAGTCGAAAGACCTTGC ((((((....)))..)))
folding enthalpy [1]: -13.3 kcal/mol | Tm [2]: 33.8 °C

GCCCCACGAAAGTGTGGC (((.(((....))).)))
folding enthalpy [1]: -35.9 kcal/mol | Tm [2]: 57.9 °C

GCGACGAATCGC ((((....))))
folding enthalpy [1]: -13.1 kcal/mol | Tm [2]: 49.6 °C

GCGCGGCGAAAGCCTTGC ((..(((....)))..))
folding enthalpy [1]: -16 kcal/mol | Tm [2]: 46.1 °C

GCGAACTATCGC ((((....))))
folding enthalpy [1]: -20.6 kcal/mol | Tm [2]: 45.4 °C

GTGATCGAAAGATACCAC ((((((....)))..)))
folding enthalpy [1]: -10.5 kcal/mol | Tm [2]: 26.6 °C

GCGTCGGGAAACCGATGC ((.((((....)))).))
folding enthalpy [1]: -34 kcal/mol | Tm [2]: 65 °C

GATCGGGAGCCGATC ((((((...))))))
folding enthalpy [1]: -22 kcal/mol | Tm [2]: 53.7 °C

GATCCGCATCGGATC ((((((...))))))
folding enthalpy [1]: -38.3 kcal/mol | Tm [2]: 56.5 °C

GATCAGGTCTCTGATC ((((((....))))))
folding enthalpy [1]: -50.3 kcal/mol | Tm [2]: 53.4 °C

GATCCTACATAGGATC ((((((....))))))
folding enthalpy [1]: -35.5 kcal/mol | Tm [2]: 52.8 °C

GTACTTGCGAAAGCATAC (((..(((....))))))
folding enthalpy [1]: -9 kcal/mol | Tm [2]: 30.2 °C

GCGAAATGTCGC ((((....))))
folding enthalpy [1]: -18.6 kcal/mol | Tm [2]: 44.8 °C

GCACCCGAAAGGGAGTGC ((((((....)))..)))
folding enthalpy [1]: -38.3 kcal/mol | Tm [2]: 54 °C

GAAGGGGGAAACCCCTCC (.(((((....))))).)
folding enthalpy [1]: -13.1 kcal/mol | Tm [2]: 36.5 °C

GATCACCGTAGTGATC ((((((....))))))
folding enthalpy [1]: -51.1 kcal/mol | Tm [2]: 57 °C

GCGTGCTGACGC ((((....))))
folding enthalpy [1]: -18.1 kcal/mol | Tm [2]: 58.2 °C

GCGACGGTCGC ((((...))))
folding enthalpy [1]: -28.4 kcal/mol | Tm [2]: 48.7 °C

GATCCGGGACGGATC ((((((...))))))
folding enthalpy [1]: -37.1 kcal/mol | Tm [2]: 68.9 °C

GGAGGTGGAAACATCTCC ((((.((....)).))))
folding enthalpy [1]: -44.1 kcal/mol | Tm [2]: 49.1 °C

GACTACACGAAAGTGGTC (((..(((....))))))
folding enthalpy [1]: -14.2 kcal/mol | Tm [2]: 40 °C

GATCTCTCTGGAGATC ((((((....))))))
folding enthalpy [1]: -42.8 kcal/mol | Tm [2]: 54.8 °C

GGTACTGGAAACAGTGCC ((.((((....)))).))
folding enthalpy [1]: -41.8 kcal/mol | Tm [2]: 54.9 °C

GGTAGGTCGAAAGACACC (((..(((....))))))
folding enthalpy [1]: -16.5 kcal/mol | Tm [2]: 35.3 °C

GTCTAAGGAAACTTAGGC (.(((((....))))).)
folding enthalpy [1]: -25.5 kcal/mol | Tm [2]: 38.1 °C

GCGACTATCGC ((((...))))
folding enthalpy [1]: -16.8 kcal/mol | Tm [2]: 46.6 °C

GATCGCACTGGCGATC ((((((....))))))
folding enthalpy [1]: -34 kcal/mol | Tm [2]: 68.2 °C
